According to ChEMBL document CHEMBL1765020, “Synthesis and structure-affinity relationships of novel dibenzylideneacetone derivatives as probes for β-amyloid plaques” (J Med Chem, 2011):
One block for each compound: values may come before it.

How the values were obtained:
[1] = tested on: Spleen; experiment: Biodistribution in ddY mouse spleen at 10 uCi/100 uL, iv after 2 mins by gamma counting; type: ADME, organism-based; details: in vivo
[2] = tested on: Stomach; experiment: Biodistribution in ddY mouse stomach at 10 uCi/100 uL, iv after 2 mins by gamma counting; type: ADME, organism-based; details: in vivo
[3] = tested on: Intestine; experiment: Biodistribution in ddY mouse intestine at 10 uCi/100 uL, iv after 2 mins by gamma counting; type: ADME, organism-based; details: in vivo
In short: (§1)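 Normal female ddY mice (5 weeks, about 20 g; n = 4 per group) received radiotracer iv. Organs were removed and weighed at 2–120 min and counted in a γ-counter. Percent dose per gram of wet tissue was calculated against diluted aliquots of the injected material and reported as mean ± SD.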

[4] = tested on: Lung; experiment: Biodistribution in ddY mouse lung at 10 uCi/100 uL, iv after 2 mins by gamma counting; type: ADME, organism-based; details: in vivo
[5] = tested on: Heart; experiment: Biodistribution in ddY mouse heart at 10 uCi/100 uL, iv after 2 mins by gamma counting; type: ADME, organism-based; details: in vivo; in short: as §1
[6] = tested on: Brain; experiment: Biodistribution in ddY mouse brain at 10 uCi/100 uL, iv after 15 mins by gamma counting; type: ADME, organism-based; details: in vivo, 0.25 h; in short: as §1
[7] = tested on: Blood; experiment: Biodistribution in ddY mouse blood at 10 uCi/100 uL, iv after 15 mins by gamma counting; type: ADME, organism-based; details: in vivo, 0.25 h; in short: as §1
[8] = tested on: Bone; experiment: Biodistribution in ddY mouse bone at 10 uCi/100 uL, iv after 15 mins by gamma counting; type: ADME, organism-based, Bone element; details: in vivo, 0.25 h; in short: as §1
[9] = tested on: Liver; experiment: Biodistribution in ddY mouse liver at 10 uCi/100 uL, iv after 15 mins by gamma counting; type: ADME, organism-based; details: in vivo, 0.25 h
[10] = tested on: Kidney; experiment: Biodistribution in ddY mouse kidney at 10 uCi/100 uL, iv after 15 mins by gamma counting; type: ADME, organism-based; details: in vivo, 0.25 h
[11] = tested on: Spleen; experiment: Biodistribution in ddY mouse spleen at 10 uCi/100 uL, iv after 15 mins by gamma counting; type: ADME, organism-based; details: in vivo, 0.25 h
[12] = tested on: Stomach; experiment: Biodistribution in ddY mouse stomach at 10 uCi/100 uL, iv after 15 mins by gamma counting; type: ADME, organism-based; details: in vivo, 0.25 h
[13] = tested on: Intestine; experiment: Biodistribution in ddY mouse intestine at 10 uCi/100 uL, iv after 15 mins by gamma counting; type: ADME, organism-based; details: in vivo, 0.25 h; in short: as §1
[14] = tested on: Lung; experiment: Biodistribution in ddY mouse lung at 10 uCi/100 uL, iv after 15 mins by gamma counting; type: ADME, organism-based; details: in vivo, 0.25 h
[15] = tested on: Heart; experiment: Biodistribution in ddY mouse heart at 10 uCi/100 uL, iv after 15 mins by gamma counting; type: ADME, organism-based; details: in vivo, 0.25 h; in short: as §1
[16] = tested on: Brain; experiment: Biodistribution in ddY mouse brain at 10 uCi/100 uL, iv after 30 mins by gamma counting; type: ADME, organism-based; details: in vivo, 0.5 h; in short: as §1
[17] = tested on: Blood; experiment: Biodistribution in ddY mouse blood at 10 uCi/100 uL, iv after 30 mins by gamma counting; type: ADME, organism-based; details: in vivo, 0.5 h; in short: as §1
[18] = tested on: Bone; experiment: Biodistribution in ddY mouse bone at 10 uCi/100 uL, iv after 30 mins by gamma counting; type: ADME, organism-based, Bone element; details: in vivo, 0.5 h; in short: as §1
[19] = tested on: Liver; experiment: Biodistribution in ddY mouse liver at 10 uCi/100 uL, iv after 30 mins by gamma counting; type: ADME, organism-based; details: in vivo, 0.5 h
[20] = tested on: Kidney; experiment: Biodistribution in ddY mouse kidney at 10 uCi/100 uL, iv after 30 mins by gamma counting; type: ADME, organism-based; details: in vivo, 0.5 h
[21] = tested on: Spleen; experiment: Biodistribution in ddY mouse spleen at 10 uCi/100 uL, iv after 30 mins by gamma counting; type: ADME, organism-based; details: in vivo, 0.5 h
[22] = tested on: Stomach; experiment: Biodistribution in ddY mouse stomach at 10 uCi/100 uL, iv after 30 mins by gamma counting; type: ADME, organism-based; details: in vivo, 0.5 h
[23] = tested on: Intestine; experiment: Biodistribution in ddY mouse intestine at 10 uCi/100 uL, iv after 30 mins by gamma counting; type: ADME, organism-based; details: in vivo, 0.5 h; in short: as §1
[24] = tested on: Lung; experiment: Biodistribution in ddY mouse lung at 10 uCi/100 uL, iv after 30 mins by gamma counting; type: ADME, organism-based; details: in vivo, 0.5 h
[25] = tested on: Heart; experiment: Biodistribution in ddY mouse heart at 10 uCi/100 uL, iv after 30 mins by gamma counting; type: ADME, organism-based; details: in vivo, 0.5 h; in short: as §1
[26] = tested on: Brain; experiment: Biodistribution in ddY mouse brain at 10 uCi/100 uL, iv after 60 mins by gamma counting; type: ADME, organism-based; details: in vivo, 1 h; in short: as §1
[27] = tested on: Blood; experiment: Biodistribution in ddY mouse blood at 10 uCi/100 uL, iv after 60 mins by gamma counting; type: ADME, organism-based; details: in vivo, 1 h; in short: as §1
[28] = tested on: Bone; experiment: Biodistribution in ddY mouse bone at 10 uCi/100 uL, iv after 60 mins by gamma counting; type: ADME, organism-based, Bone element; details: in vivo, 1 h; in short: as §1
[29] = tested on: Liver; experiment: Biodistribution in ddY mouse liver at 10 uCi/100 uL, iv after 60 mins by gamma counting; type: ADME, organism-based; details: in vivo, 1 h
[30] = tested on: Kidney; experiment: Biodistribution in ddY mouse kidney at 10 uCi/100 uL, iv after 60 mins by gamma counting; type: ADME, organism-based; details: in vivo, 1 h
[31] = tested on: Spleen; experiment: Biodistribution in ddY mouse spleen at 10 uCi/100 uL, iv after 60 mins by gamma counting; type: ADME, organism-based; details: in vivo, 1 h
[32] = tested on: Stomach; experiment: Biodistribution in ddY mouse stomach at 10 uCi/100 uL, iv after 60 mins by gamma counting; type: ADME, organism-based; details: in vivo, 1 h
[33] = tested on: Intestine; experiment: Biodistribution in ddY mouse intestine at 10 uCi/100 uL, iv after 60 mins by gamma counting; type: ADME, organism-based; details: in vivo, 1 h; in short: as §1
[34] = tested on: Lung; experiment: Biodistribution in ddY mouse lung at 10 uCi/100 uL, iv after 60 mins by gamma counting; type: ADME, organism-based; details: in vivo, 1 h
[35] = tested on: Heart; experiment: Biodistribution in ddY mouse heart at 10 uCi/100 uL, iv after 60 mins by gamma counting; type: ADME, organism-based; details: in vivo, 1 h; in short: as §1
[36] = tested on: Brain; experiment: Ratio of drug uptake in ddY mouse brain at 10 uCi/100 uL, iv after 2 mins to drug uptake in ddY mouse brain at 10 uCi/100 uL, iv after 60 mins; type: ADME, organism-based; details: in vivo
In short: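 Normal female ddY mice (5 weeks, about 20 g) received the radiotracer iv, with groups of 4 per time point. At 2 and 60 min, brain and other organs were excised and weighed and counted in a γ-counter. %ID/g wet tissue was taken against diluted injectate aliquots. The ratio is brain %ID/g at 2 min divided by brain %ID/g at 60 min.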

[37] = Partition coefficient, log D of the compound; type: physicochemical; details: octanol/water
In short: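 Radiotracer partitioned between n-octanol and PBS: vortexed 3 min at room temperature, centrifuged 5 min at 3000 rpm. Weighed samples of the octanol (100 μL) and buffer (500 μL) layers were counted. log D is the log of the ratio of counts per gram, octanol versus PBS.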

[38] = tested on: Brain; experiment: Biodistribution in ddY mouse brain at 10 uCi/100 uL, iv after 2 mins by gamma counting; type: ADME, organism-based; details: in vivo; in short: as §1
[39] = tested on: Blood; experiment: Biodistribution in ddY mouse blood at 10 uCi/100 uL, iv after 2 mins by gamma counting; type: ADME, organism-based; details: in vivo; in short: as §1
[40] = tested on: Bone; experiment: Biodistribution in ddY mouse bone at 10 uCi/100 uL, iv after 2 mins by gamma counting; type: ADME, organism-based, Bone element; details: in vivo; in short: as §1
[41] = tested on: Liver; experiment: Biodistribution in ddY mouse liver at 10 uCi/100 uL, iv after 2 mins by gamma counting; type: ADME, organism-based; details: in vivo
[42] = tested on: Kidney; experiment: Biodistribution in ddY mouse kidney at 10 uCi/100 uL, iv after 2 mins by gamma counting; type: ADME, organism-based; details: in vivo

- Drug uptake [1]: 4.26 % ID/g
- Drug uptake [2]: 6.28 % ID/organ
- Drug uptake [3]: 4.12 % ID/g
- Drug uptake [4]: 12.3 % ID/g
- Drug uptake [5]: 7.6 % ID/g
- Drug uptake [6]: 1.51 % ID/g
- Drug uptake [7]: 3.89 % ID/g
- Drug uptake [8]: 2.42 % ID/g
- Drug uptake [9]: 24.41 % ID/g
- Drug uptake [10]: 12.77 % ID/g
- Drug uptake [11]: 6.19 % ID/g
- Drug uptake [12]: 7.39 % ID/organ
- Drug uptake [13]: 10.53 % ID/g
- Drug uptake [14]: 6.34 % ID/g
- Drug uptake [15]: 3.33 % ID/g
- Drug uptake [16]: 1.04 % ID/g
- Drug uptake [17]: 2.46 % ID/g
- Drug uptake [18]: 2.08 % ID/g
- Drug uptake [19]: 14.07 % ID/g
- Drug uptake [20]: 7.13 % ID/g
- Drug uptake [21]: 4.46 % ID/g
- Drug uptake [22]: 6 % ID/organ
- Drug uptake [23]: 17.5 % ID/g
- Drug uptake [24]: 3.38 % ID/g
- Drug uptake [25]: 1.9 % ID/g
- Drug uptake [26]: 0.9 % ID/g
- Drug uptake [27]: 1.6 % ID/g
- Drug uptake [28]: 2.33 % ID/g
- Drug uptake [29]: 6.88 % ID/g
- Drug uptake [30]: 3.67 % ID/g
- Drug uptake [31]: 1.93 % ID/g
- Drug uptake [32]: 3.98 % ID/organ
- Drug uptake [33]: 21.57 % ID/g
- Drug uptake [34]: 1.86 % ID/g
- Drug uptake [35]: 1.47 % ID/g
- Ratio [36]: 4.59
- logD [37]: 2.97
- Drug uptake [38]: 4.13 % ID/g
- Drug uptake [39]: 5.38 % ID/g
- Drug uptake [40]: 2.88 % ID/g
- Drug uptake [41]: 22.32 % ID/g
- Drug uptake [42]: 12.95 % ID/g
Structure (SMILES): CN(C)c1ccc(/C=C/C(=O)/C=C/c2ccc(OCCOCCOCC[18F])cc2)cc1

- Drug uptake [1]: 5.39 % ID/g
- Drug uptake [2]: 3.26 % ID/organ
- Drug uptake [3]: 6.58 % ID/g
- Drug uptake [4]: 12.19 % ID/g
- Drug uptake [5]: 10.55 % ID/g
- Drug uptake [6]: 1.89 % ID/g
- Drug uptake [7]: 7.99 % ID/g
- Drug uptake [8]: 2.93 % ID/g
- Drug uptake [9]: 30.09 % ID/g
- Drug uptake [10]: 14.15 % ID/g
- Drug uptake [11]: 6.62 % ID/g
- Drug uptake [12]: 2.61 % ID/organ
- Drug uptake [13]: 12.82 % ID/g
- Drug uptake [14]: 11.77 % ID/g
- Drug uptake [15]: 7.64 % ID/g
- Drug uptake [16]: 1.35 % ID/g
- Drug uptake [17]: 4.68 % ID/g
- Drug uptake [18]: 2.94 % ID/g
- Drug uptake [19]: 19.24 % ID/g
- Drug uptake [20]: 11.51 % ID/g
- Drug uptake [21]: 5.44 % ID/g
- Drug uptake [22]: 1.93 % ID/organ
- Drug uptake [23]: 24.34 % ID/g
- Drug uptake [24]: 7.43 % ID/g
- Drug uptake [25]: 5.44 % ID/g
- Drug uptake [26]: 1.27 % ID/g
- Drug uptake [27]: 3.59 % ID/g
- Drug uptake [28]: 2.54 % ID/g
- Drug uptake [29]: 14.07 % ID/g
- Drug uptake [30]: 9.43 % ID/g
- Drug uptake [31]: 5.35 % ID/g
- Drug uptake [32]: 1.28 % ID/organ
- Drug uptake [33]: 26.26 % ID/g
- Drug uptake [34]: 5.44 % ID/g
- Drug uptake [35]: 5.14 % ID/g
- Ratio [36]: 4.06
- logD [37]: 3.08
- Drug uptake [38]: 5.15 % ID/g
- Drug uptake [39]: 7.44 % ID/g
- Drug uptake [40]: 2.97 % ID/g
- Drug uptake [41]: 24.15 % ID/g
- Drug uptake [42]: 16.48 % ID/g
Structure (SMILES): CNc1ccc(/C=C/C(=O)/C=C/c2ccc(OCCOCCOCC[18F])cc2)cc1
